Values after ≈ are worked out from the molar mass of the structure shown.
What was measured:
[1] = tested on: Pro‐C3; test: Serum PD biomarker Pro-C3; type: in vivo, human; conditions: MAD; statistically significant after a single dose but not after multiple doses
Procedure, shortened: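 Oral tablets b.i.d. for 14 days (morning only day 14), 25–200 mg, in healthy adults randomized 6:2 versus placebo. Morning doses followed ≥10 h fasting; other doses came ≥1 h after a meal. Serum drawn predose and 2, 4, 6, 12 h after day 1 morning dose, day 2/7 predose, and predose to 72 h after day 14 dose. Pro-C3 measured by validated ELISA; AUEC0‑12h computed.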

[2] = tested on: CYP2C19, CYP2D6, CYP3A4, UGT2B4, and UGT2B7; test: Inhibition of CYP and UGT enzymes; type: in vitro ADME; conditions: at therapeutic concentration ranges; data on file
[3] = Solubility in water; type: physicochemical
[4] = tested on: monkeys; test: Multiple-dose toxicity study up to 28 days in monkeys; type: in vivo

## O[C@H]1CCCN[C@@H]1CCCn1cnc2c(Cl)c(Cl)ccc21 [Bersiporocin]
[1]
  mean AUEC0‐12h for serum Pro‐C3 compared to the placebo‐treated group: lower
[2]
  inhibition of CYP and UGT enzymes: did not inhibit
[3]
  solubility: 19.6 mg/mL (≈ 59.6 mM)
[4]; calculated from NOAEL in monkeys, safety factor = 10
  maximum recommended starting dose for a 60 kg adult: 154.8 mg
[4]; monkeys, concluded not to be an adverse event, transient
  clinical observation in toxicity study: vomiting was observed
